Source: ChEMBL document CHEMBL1132700, “Design, synthesis, structure-activity relationships, and biological characterization of novel arylalkoxyphenylalkylamine sigma ligands as potential antipsychotic drugs” (J Med Chem, 1999)

How the values were obtained:
[1] = molecular target: Sigma non-opioid intracellular receptor 1 (Rattus norvegicus, UniProt Q9R0C9); assay: Inhibitory concentration against radioligand [3H]3-PPP binding to Sigma opioid receptor type 1 in rat brain membrane; assay type: cell membranes
Method in brief: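 Rat whole-brain membranes from male Wistar rats (200–250 g), homogenized in 50 mM Tris/HCl pH 7.7, washed by repeated 50000g spins. Incubated with 2 nM [3H]-(+)-3-PPP and at least five concentrations of unlabeled drug. Filtered on polyethylenimine-soaked glass-fiber filters and counted by scintillation. IC50 from nonlinear curve fitting of competition data, duplicate determinations.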

D(2) dopamine receptor = D(2) dopamine receptor (Rattus norvegicus, UniProt P61169); assay: Inhibitory concentration against radioligand [3H](-)-sulpiride binding to Dopamine receptor D2 in rat
Method in brief: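 Striatal membranes from male Wistar rats (200–250 g), homogenized in 50 mM Tris/HCl pH 7.7, washed by repeated 50000g spins. Filtration on PEI-soaked glass-fiber filters, then scintillation counting. IC50 by nonlinear curve fitting, duplicate determinations.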

[2] = molecular target: T1, Adrenergic receptor alpha-1 (Rattus norvegicus, UniProt P15823+P23944+P43140); assay: Inhibitory concentration against radioligand [3H]prazosin binding to Alpha-1 adrenergic receptor in rat
T1 sequence (P15823 whole entry): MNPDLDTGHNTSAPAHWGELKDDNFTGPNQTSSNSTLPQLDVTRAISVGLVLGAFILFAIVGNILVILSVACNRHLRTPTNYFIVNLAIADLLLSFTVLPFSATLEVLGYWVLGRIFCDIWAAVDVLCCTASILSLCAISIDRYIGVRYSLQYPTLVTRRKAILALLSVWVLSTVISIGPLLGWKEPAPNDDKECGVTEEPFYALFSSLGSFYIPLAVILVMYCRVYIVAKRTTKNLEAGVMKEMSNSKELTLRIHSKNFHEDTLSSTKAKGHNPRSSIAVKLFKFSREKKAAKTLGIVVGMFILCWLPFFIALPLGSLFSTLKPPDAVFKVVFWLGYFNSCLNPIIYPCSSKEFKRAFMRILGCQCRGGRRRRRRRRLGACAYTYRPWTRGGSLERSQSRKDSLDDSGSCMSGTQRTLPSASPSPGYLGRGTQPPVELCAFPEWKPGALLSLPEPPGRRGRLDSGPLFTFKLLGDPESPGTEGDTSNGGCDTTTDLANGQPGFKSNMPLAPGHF
T1 sequence (P23944 whole entry): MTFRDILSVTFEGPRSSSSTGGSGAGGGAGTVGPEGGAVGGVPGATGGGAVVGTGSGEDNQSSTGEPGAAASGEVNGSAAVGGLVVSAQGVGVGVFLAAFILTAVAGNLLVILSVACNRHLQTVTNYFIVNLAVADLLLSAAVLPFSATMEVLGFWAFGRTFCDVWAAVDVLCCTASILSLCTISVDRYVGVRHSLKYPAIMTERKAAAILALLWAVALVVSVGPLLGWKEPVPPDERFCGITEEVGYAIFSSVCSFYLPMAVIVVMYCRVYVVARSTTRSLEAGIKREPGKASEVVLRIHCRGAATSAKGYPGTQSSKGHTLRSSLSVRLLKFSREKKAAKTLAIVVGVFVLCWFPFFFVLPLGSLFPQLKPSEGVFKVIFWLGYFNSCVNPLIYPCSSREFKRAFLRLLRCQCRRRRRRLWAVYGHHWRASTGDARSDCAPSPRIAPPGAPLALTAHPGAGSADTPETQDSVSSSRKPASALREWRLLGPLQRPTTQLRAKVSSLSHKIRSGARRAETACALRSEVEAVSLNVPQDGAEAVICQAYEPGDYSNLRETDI
T1 sequence (P43140 whole entry): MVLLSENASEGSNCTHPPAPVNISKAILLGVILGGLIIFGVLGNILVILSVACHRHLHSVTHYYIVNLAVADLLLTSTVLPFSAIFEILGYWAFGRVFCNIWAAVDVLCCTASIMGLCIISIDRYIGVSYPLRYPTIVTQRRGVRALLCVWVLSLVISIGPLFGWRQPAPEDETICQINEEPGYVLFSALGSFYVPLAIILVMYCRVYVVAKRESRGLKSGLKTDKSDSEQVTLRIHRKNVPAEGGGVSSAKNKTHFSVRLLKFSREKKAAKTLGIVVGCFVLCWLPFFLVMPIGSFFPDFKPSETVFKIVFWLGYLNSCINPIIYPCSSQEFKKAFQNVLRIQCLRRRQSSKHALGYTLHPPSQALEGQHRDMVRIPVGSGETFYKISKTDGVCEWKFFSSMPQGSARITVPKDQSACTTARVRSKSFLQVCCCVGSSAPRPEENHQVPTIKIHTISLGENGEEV
Method in brief: (§1)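 Male Wistar rat brain membranes in 50 mM Tris/HCl pH 7.7. Radioligands: PCP site 5 nM [3H]-PCP; D1 1 nM [3H]-SCH23390; 5-HT1A 0.2 nM [3H]-8-OH-DPAT; 5-HT2 5 nM [3H]-ketanserin; α1 0.2 nM [3H]-prazosin. Competition with at least five drug concentrations, filtration on PEI-soaked glass-fiber filters, scintillation counting, IC50 by nonlinear curve fit.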

D(1A) dopamine receptor = D(1A) dopamine receptor (Rattus norvegicus, UniProt P18901); assay: Inhibitory concentration against radioligand [3H]SCH-23390 binding to Dopamine receptor D1 in rat; method in brief: as §1
Mus musculus [3] = organism: Mus musculus; assay: Effective dose against (+)-SKF-10047-induced stereotyped behavior in mice was determined; assay type: functional
Method in brief: (§2)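 Male ICR mice (25–30 g, 10 per group) acclimatized at least 1 h. Test drug given orally 30 min before (+)-SKF10,047 30 mg/kg ip. Stereotypy scored on a 0–5 scale from 10 min post-injection, every 5 min for 40 min. Vehicle plus three doses were tested. Total score expressed as percent of control, and ED25 derived.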

[4] = molecular target: Glutamate receptor ionotropic, NMDA 1 (Rattus norvegicus, UniProt P35439); assay: Inhibitory concentration against radioligand [3H]PCP binding to PCP site of N-methyl-D-aspartate glutamate receptor in rat; method in brief: as §1
[5] = molecular target: T2, 5-hydroxytryptamine receptor 1A (Rattus norvegicus, UniProt P19327); assay: Inhibitory concentration against radioligand [3H]hydroxy-2-(di-n-propylamino)-tetralin binding to 5-hydroxytryptamine 1A receptor in rat; method in brief: as §1
T2 sequence (P19327 whole entry): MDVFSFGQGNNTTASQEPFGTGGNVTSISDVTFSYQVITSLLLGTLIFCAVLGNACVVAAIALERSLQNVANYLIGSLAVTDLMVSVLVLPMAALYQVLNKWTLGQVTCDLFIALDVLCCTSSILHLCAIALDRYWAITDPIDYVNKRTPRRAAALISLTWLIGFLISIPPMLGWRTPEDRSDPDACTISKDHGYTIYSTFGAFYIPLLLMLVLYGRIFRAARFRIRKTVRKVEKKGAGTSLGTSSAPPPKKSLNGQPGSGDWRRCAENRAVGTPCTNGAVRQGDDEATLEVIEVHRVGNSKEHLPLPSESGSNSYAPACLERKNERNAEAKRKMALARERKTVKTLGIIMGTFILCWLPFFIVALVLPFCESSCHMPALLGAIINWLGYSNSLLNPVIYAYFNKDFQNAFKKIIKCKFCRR

[6] = molecular target: Serotonin 2 (5-HT2) receptor (Rattus norvegicus, UniProt P30994+P08909+P14842); assay: Inhibitory concentration against radioligand [3H]ketanserin binding to 5-hydroxytryptamine 2 receptor in rat; method in brief: as §1
Mus musculus [7] = assay: Effect at an intraperitoneal dose of 30 mg/Kg against (+)-SKF-10047-induced stereotyped behavior in mice was determined; assay type: functional; method in brief: as §2
Mus musculus [8] = assay: Effect at an intraperitoneal dose of 10 mg/kg against methamphetamine-induced hyperlocomotion in mice; assay type: functional

Chain of D(2) dopamine receptor (P61169 whole entry): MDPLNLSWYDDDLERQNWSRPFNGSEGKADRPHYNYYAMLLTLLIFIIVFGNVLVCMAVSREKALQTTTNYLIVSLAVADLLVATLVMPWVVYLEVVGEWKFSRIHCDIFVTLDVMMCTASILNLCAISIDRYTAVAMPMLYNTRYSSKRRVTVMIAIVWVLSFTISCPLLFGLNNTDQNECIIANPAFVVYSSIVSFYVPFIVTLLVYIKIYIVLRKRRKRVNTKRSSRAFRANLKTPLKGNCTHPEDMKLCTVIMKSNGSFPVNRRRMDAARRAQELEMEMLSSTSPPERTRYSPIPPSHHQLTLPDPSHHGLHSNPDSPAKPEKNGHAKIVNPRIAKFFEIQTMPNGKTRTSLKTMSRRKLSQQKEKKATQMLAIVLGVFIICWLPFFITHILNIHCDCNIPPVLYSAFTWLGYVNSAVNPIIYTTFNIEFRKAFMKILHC
Chain of Sigma non-opioid intracellular receptor 1 (Q9R0C9 whole entry): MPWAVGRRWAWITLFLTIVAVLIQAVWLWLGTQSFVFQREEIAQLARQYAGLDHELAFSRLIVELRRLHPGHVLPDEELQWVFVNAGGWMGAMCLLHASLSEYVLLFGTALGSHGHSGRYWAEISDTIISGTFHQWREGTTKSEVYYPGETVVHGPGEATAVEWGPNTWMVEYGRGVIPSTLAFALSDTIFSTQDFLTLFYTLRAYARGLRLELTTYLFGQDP
Chain of D(1A) dopamine receptor (P18901 whole entry): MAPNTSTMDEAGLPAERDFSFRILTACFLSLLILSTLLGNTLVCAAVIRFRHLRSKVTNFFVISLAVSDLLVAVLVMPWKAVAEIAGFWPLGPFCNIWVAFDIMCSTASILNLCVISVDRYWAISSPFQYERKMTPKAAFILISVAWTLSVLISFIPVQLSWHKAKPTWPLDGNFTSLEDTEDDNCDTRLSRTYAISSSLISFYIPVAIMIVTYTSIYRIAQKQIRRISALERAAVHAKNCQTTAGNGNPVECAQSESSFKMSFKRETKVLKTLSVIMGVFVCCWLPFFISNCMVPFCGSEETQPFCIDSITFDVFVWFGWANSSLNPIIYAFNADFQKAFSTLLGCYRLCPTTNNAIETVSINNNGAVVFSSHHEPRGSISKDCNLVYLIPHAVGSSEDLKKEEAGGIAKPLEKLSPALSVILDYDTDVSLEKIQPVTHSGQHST

| Compound | IC50 [1] | IC50 (D(2) dopamine receptor) | ED25 (Mus musculus [3]) | other results |
| --- | --- | --- | --- | --- |
| CCCN(CCC)CCc1cccc(OC)c1OCCCc1ccccc1 | 1.7 nM | > 1000 nM |  |  |
| Clc1ccc(OCCc2ccccc2)c(CCCN2CCN(c3ncccn3)CC2)c1 | 169 nM | 115 nM |  |  |
| COc1cccc(CCN2CCN(c3ccccn3)CC2)c1OCCc1ccccc1 | > 1000 nM | 137 nM |  |  |
| COc1cccc(CCN2CCOCC2)c1OCCc1ccccc1 | 373 nM | > 1000 nM |  |  |
| CCCN(CCC)CCc1cc(Cl)ccc1OCCc1ccccc1.O=C(O)C(=O)O |  |  | 235 mg/kg | IC50 [2]: 90 nM; IC50 (D(1A) dopamine receptor): > 1000 nM; IC50 [4]: > 1000 nM; IC50 [5]: 289 nM; IC50 [6]: 196 nM |
| CCCN(CCC)CCc1cccc(OC)c1OCc1ccccc1.O=C(O)C(=O)O | 26 nM | > 1000 nM |  | Control (Mus musculus [7]): 64% |
| CCCN(CCC)CCCc1cccc(OC)c1OCCc1ccccc1 | 13 nM | > 1000 nM |  |  |
| CCCN(CCC)CCc1ccccc1OCCc1ccccc1 | 15 nM | 436 nM |  |  |
| CCCN(CCC)CCc1ccc(OC)c(OCCc2ccccc2)c1.Cl |  | > 1000 nM | 6.5 mg/kg | IC50 [2]: 10800 nM; IC50 (D(1A) dopamine receptor): > 1000 nM; IC50 [4]: > 1000 nM; Control (Mus musculus [8]): 119%; IC50 [5]: 6460 nM; IC50 [6]: > 1000 nM |
| CCCN(CCC)CCc1cccc(OC)c1OCCc1ccccc1.Cl |  | > 1000 nM | 79 mg/kg | IC50 [2]: 11700 nM; IC50 (D(1A) dopamine receptor): > 1000 nM; IC50 [4]: > 10000 nM; Control (Mus musculus [8]): 98%; IC50 [5]: 3580 nM; IC50 [6]: 8800 nM |
| CCCCCCN(CCC)CCc1ccc(OC)c(OCCc2ccccc2)c1 | 1.8 nM | 619 nM |  |  |
| CCCN(CCC)CCCc1ccc(OC)c(OCCc2ccccc2)c1.Cl | 1 nM |  | 44 mg/kg | IC50 [2]: 14100 nM; IC50 (D(1A) dopamine receptor): > 1000 nM; IC50 [4]: > 1000 nM; Control (Mus musculus [8]): 99%; IC50 [5]: 373 nM; IC50 [6]: > 1000 nM |
| COc1ccc(CCN2CCN(c3ccccc3OC)CC2)cc1OCCc1ccccc1 | 25 nM | 11 nM |  |  |
| CCCN(CCC)CCc1ccc(O)c2c1-c1ccccc1CO2 | 558 nM | > 1000 nM |  |  |
| OC(CCCN1CCN(c2ncc(F)cn2)CC1)c1ccc(F)cc1 (centres undefined) [BMY-14802] |  | > 1000 nM | 7.6 mg/kg |  |
| O=C(CCCN1CCC(O)(c2ccc(Cl)cc2)CC1)c1ccc(F)cc1 [HALOPERIDOL] |  |  |  | Control (Mus musculus [8]): 7.3% |
